Source: ChEMBL document CHEMBL2375307, “Synthesis and identification of β-aryloxyquinoline based diversely fluorine substituted N-aryl quinolone derivatives as a new class of antimicrobial, antituberculosis and antioxidant agents” (Eur J Med Chem, 2013)
In brackets after ≈: the same amount, converted by molar mass.

Assays:
[1] = Antioxidant activity of the compound assessed as ascorbic acid equivalent of ferric tripyridyl triazine reducing activity at 200 ug/mL after 15 mins by FRAP assay; type: functional
Procedure, shortened: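 FRAP, modified Benzie and Strain method. Fe(III)-TPTZ reagent made with TPTZ in 40 mM HCl, FeCl3 solution and acetate buffer pH 3.6. 200 µL sample solution mixed with 3 mL reagent and held 15 min at 37 °C. Fe(II)-TPTZ read at 593 nm against an ascorbic acid standard, expressed as ascorbic acid equivalents (mmol/100 g compound).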

[2] = Toxicity in brine shrimps cysts assessed as mortality after 24 hrs relative to control; type: organism-based; conditions: artemia, in vivo
[3] = Toxicity in brine shrimps cysts assessed as mortality at 50 ug/mL after 24 hrs relative to control; type: organism-based; conditions: artemia, in vivo
[4] = Toxicity in brine shrimps cysts assessed as mortality at 30 ug/mL after 24 hrs relative to control; type: organism-based; conditions: artemia, in vivo
[5] = Toxicity in brine shrimps cysts assessed as mortality at 40 ug/mL after 24 hrs relative to control; type: organism-based; conditions: artemia, in vivo
[6] = Toxicity in brine shrimps cysts assessed as mortality at 20 ug/mL after 24 hrs relative to control; type: organism-based; conditions: artemia, in vivo
[7] = Toxicity in brine shrimps cysts assessed as mortality at 5 ug/ml after 24 hrs relative to control; type: organism-based; conditions: artemia, in vivo
[8] = Toxicity in brine shrimps cysts assessed as mortality at 10 ug/mL after 24 hrs relative to control; type: organism-based; conditions: artemia, in vivo
[9] = tested on: Mycobacterium tuberculosis; experiment: Antitubercular activity against Mycobacterium tuberculosis H37Rv assessed as growth inhibition after 12 to 28 days by Lowenstein-Jensen method; type: functional
Procedure, shortened: (§1)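 Modified Lowenstein-Jensen method. Compound at 250 in DMSO added to liquid L-J medium, then sterilized by inspissation and incubated 24 h at 37 °C. Streaked with H37Rv harvested in 0.85% saline (5 × 10⁴ bacilli/tube) and incubated at 37 °C. Colonies read at 12, 22 and 28 days versus drug-free control; no colonies or <20 colonies scored as inhibition.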

[10] = tested on: Mycobacterium tuberculosis; experiment: Antitubercular activity against Mycobacterium tuberculosis H37Rv assessed as growth inhibition at 250 ug/mL after 12 to 28 days by Lowenstein-Jensen method relative to control; type: functional; conditions: read-out: GI; procedure, shortened: as §1
Candida albicans = experiment: Antifungal activity against Candida albicans MTCC 227 assessed as growth inhibition after overnight incubation by NCCLS broth microdilution method; type: functional
Procedure, shortened: (§2)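 Broth microdilution per NCCLS in Mueller Hinton broth, compounds diluted in DMSO. Primary screen at 500, 250 and 200 µg/mL; actives retested at 100, 62.5, 50, 25 and 12.5 µg/mL. Tubes incubated overnight at 37 °C. […] Non-growing tubes subcultured overnight at 37 °C to judge bacteriostatic versus bactericidal action.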

Aspergillus fumigatus = experiment: Antifungal activity against Aspergillus fumigatus MTCC 3008 assessed as growth inhibition after overnight incubation by NCCLS broth microdilution method; type: functional; procedure, shortened: as §2
Vibrio cholerae = experiment: Antibacterial activity against Vibrio cholerae MTCC 3906 assessed as growth inhibition after overnight incubation by NCCLS broth microdilution method; type: functional
Salmonella typhi = experiment: Antibacterial activity against Salmonella typhi MTCC 98 assessed as growth inhibition after overnight incubation by NCCLS broth microdilution method; type: functional, Salmonella enterica subsp. enterica serovar Typhi; conditions: Salmonella enterica
Escherichia coli = experiment: Antibacterial activity against Escherichia coli MTCC 443 assessed as growth inhibition after overnight incubation by NCCLS broth microdilution method; type: functional; procedure, shortened: as §2
Streptococcus pneumoniae = experiment: Antibacterial activity against Streptococcus pneumoniae MTCC 1936 assessed as growth inhibition after overnight incubation by NCCLS broth microdilution method; type: functional; procedure, shortened: as §2
Clostridium tetani = experiment: Antibacterial activity against Clostridium tetani MTCC 449 assessed as growth inhibition after overnight incubation by NCCLS broth microdilution method; type: functional
Bacillus subtilis = experiment: Antibacterial activity against Bacillus subtilis MTCC 441 assessed as growth inhibition after overnight incubation by NCCLS broth microdilution method; type: functional; procedure, shortened: as §2

Row | Structure (SMILES) | Activity [1] [equiv] | LC50 at 24 h [2] [µg/mL] | mortality at 24 h, 50 ug/mL [3] [%] | mortality at 24 h, 30 ug/mL [4] [%] | mortality at 24 h, 40 ug/mL [5] [%] | mortality at 24 h, 20 ug/mL [6] [%] | mortality at 24 h, 5 ug/ml [7] [%] | mortality at 24 h, 10 ug/mL [8] [%] | MIC [9] [µg/mL] | inhibition of growth at 250 µg/mL [10] [%] | MIC (Candida albicans) [µg/mL] | MIC (Aspergillus fumigatus) [µg/mL] | MIC (Vibrio cholerae) [µg/mL] | MIC (Salmonella typhi) [µg/mL] | MIC (Escherichia coli) [µg/mL] | MIC (Streptococcus pneumoniae) [µg/mL] | MIC (Clostridium tetani) [µg/mL] | MIC (Bacillus subtilis) [µg/mL]
1 | N#CC1=C(N)N(c2cccc(C(F)(F)F)c2)C2=C(C(=O)CCC2)C1c1cc2cc(Cl)ccc2nc1Oc1ccc(C#N)cc1 (centres undefined) | 5.15 | 37.8 (≈ 61.7 µM) | 70 | 40 | 50 | 20 | 0 | 10 | 25 (≈ 40.8 µM) | 99 | 1000 (≈ 1630 µM) | 1000 (≈ 1630 µM) | 62.5 (≈ 102 µM) | 200 (≈ 327 µM) | 250 (≈ 408 µM) | 62.5 (≈ 102 µM) | 200 (≈ 327 µM) | 200 (≈ 327 µM)
2 | Cc1ccc2nc(Oc3ccc(C#N)cc3)c(C3C(C#N)=C(N)N(c4cc(F)ccc4F)C4=C3C(=O)CC(C)(C)C4)cc2c1 (centres undefined) | 13.9 | 27.5 (≈ 46.8 µM) | 80 | 50 | 70 | 20 | 0 | 10 | 62.5 (≈ 106 µM) | 99 | > 1000 | > 1000 | 25 (≈ 42.5 µM) | 200 (≈ 340 µM) | 62.5 (≈ 106 µM) | 100 (≈ 170 µM) | 100 (≈ 170 µM) | 200 (≈ 340 µM)
3 | CO[C@H]1/C=C/O[C@@]2(C)Oc3c(C)c(O)c4c(O)c(c(/C=N/N5CCN(C)CC5)c(O)c4c3C2=O)NC(=O)/C(C)=C\C=C\[C@H](C)[C@H](O)[C@@H](C)[C@@H](O)[C@@H](C)[C@H](OC(C)=O)[C@@H]1C [RIFAMPIN] | – | – | – | – | – | – | – | – | 40 (≈ 48.6 µM) | 98 | – | – | – | – | – | – | – | –
4 | Cc1ccc2nc(Oc3ccc(C#N)cc3)c(C3C(C#N)=C(N)N(c4cccc(C(F)(F)F)c4)C4=C3C(=O)CC(C)(C)C4)cc2c1 (centres undefined) | 339 | 17.1 (≈ 27.7 µM) | 90 | 70 | 80 | 50 | 10 | 30 | 125 (≈ 202 µM) | 93 | > 1000 | 1000 (≈ 1610 µM) | 125 (≈ 202 µM) | 100 (≈ 161 µM) | 100 (≈ 161 µM) | 125 (≈ 202 µM) | 250 (≈ 403 µM) | 100 (≈ 161 µM)
5 | N#CC1=C(N)N(c2ccc(F)c(F)c2)C2=C(C(=O)CCC2)C1c1cc2cc(Cl)ccc2nc1Oc1ccc(C#N)cc1 (centres undefined) | 2.97 | 14.1 (≈ 24.3 µM) | 90 | 70 | 80 | 60 | 20 | 40 | 100 (≈ 172 µM) | 95 | 1000 (≈ 1720 µM) | > 1000 | 100 (≈ 172 µM) | 250 (≈ 431 µM) | 200 (≈ 345 µM) | 200 (≈ 345 µM) | 200 (≈ 345 µM) | 125 (≈ 216 µM)
6 | CC1(C)CC(=O)C2=C(C1)N(c1ccc(F)c(F)c1)C(N)=C(C#N)C2c1cc2cc(Cl)ccc2nc1Oc1ccc(C#N)cc1 (centres undefined) | 3.36 | – | – | – | – | – | – | – | – | 84 | 500 (≈ 822 µM) | 500 (≈ 822 µM) | 250 (≈ 411 µM) | 200 (≈ 329 µM) | 125 (≈ 206 µM) | 100 (≈ 164 µM) | 125 (≈ 206 µM) | 200 (≈ 329 µM)
7 | CC1(C)CC(=O)C2=C(C1)N(c1cccc(C(F)(F)F)c1)C(N)=C(C#N)C2c1cc2cc(Cl)ccc2nc1Oc1ccc(C#N)cc1 (centres undefined) | 7.13 | 23.3 (≈ 36.5 µM) | 80 | 50 | 70 | 40 | 10 | 20 | 62.5 (≈ 97.6 µM) | 98 | > 1000 | 1000 (≈ 1560 µM) | 100 (≈ 156 µM) | 125 (≈ 195 µM) | 125 (≈ 195 µM) | 125 (≈ 195 µM) | 250 (≈ 391 µM) | 250 (≈ 391 µM)
8 | N#Cc1ccc(Oc2nc3ccccc3cc2C=O)cc1 | 19.2 | – | – | – | – | – | – | – | – | 42 | 1000 (≈ 3650 µM) | 500 (≈ 1820 µM) | 250 (≈ 911 µM) | 100 (≈ 365 µM) | 100 (≈ 365 µM) | 250 (≈ 911 µM) | 250 (≈ 911 µM) | 200 (≈ 729 µM)
9 | CC1(C)CC(=O)C2=C(C1)N(c1cc(F)ccc1F)C(N)=C(C#N)C2c1cc2cc(Cl)ccc2nc1Oc1ccc(C#N)cc1 (centres undefined) | 2.17 | – | – | – | – | – | – | – | – | 87 | 1000 (≈ 1640 µM) | > 1000 | 250 (≈ 411 µM) | 125 (≈ 206 µM) | 250 (≈ 411 µM) | 250 (≈ 411 µM) | 125 (≈ 206 µM) | 100 (≈ 164 µM)
10 | NNC(=O)c1ccncc1 [ISONIAZID] | – | – | – | – | – | – | – | – | 0.2 (≈ 1.46 µM) | 99 | – | – | – | – | – | – | – | –
